This note sets out measurements from ChEMBL document CHEMBL1136930, “Doubly loaded cycloSaligenyl-pronucleotides - 5,5'-Bis-(cycloSaligenyl-2',3'-dideoxy-2',3'-didehydrothymidine monophosphates)” (J Med Chem, 2009).

Broadly, the EC50 is the concentration at which the effect is half-maximal. The term CC50 denotes the concentration that lowers cell viability or growth by half. Higher therefore signals lower toxicity to the cells. In general, half-life refers to the time needed for the level to fall by half in the phase considered.

The nature of data set [1]: Chemical stability assessed as half life of hydrolysis in RPMI-1640 culture medium at pH 7.6 in presence 10% heat-inactivated fetal calf serum by HPLC analysis. In kind it is physicochemical. The conditions noted are these: cattle; for t1/2: serum.
Data set [2] has as its system Human immunodeficiency virus 1. Kind of data set: Antiviral activity against HIV1 in wild type human CEM cells assessed as virus-induced cytopathic effect after 4 to 5 days by microscopy. In kind it is functional, organism-based, CCRF-CEM. The method in brief:
(§1)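 50% effective concentration against HIV in wild-type or thymidine kinase-deficient CEM T-lymphocytes, reported as the mean of two to three independent experiments.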
In general terms: Cytopathic effects are the visible damage that an infection or toxin causes in cultured cells.

For data set [3], the system named is Human immunodeficiency virus 2. Nature of the data set: Antiviral activity against HIV2 in thymidine kinase deficient human CEM cells assessed as virus-induced cytopathic effect after 4 to 5 days by microscopy. In kind it is functional, organism-based, CCRF-CEM. The method in brief:
as §1

Data set [4] in a line: Ratio of hydrolysis half life in aqueous phosphate buffer saline at pH 7.3 to hydrolysis half life in RPMI-1640 culture medium at pH 7.6 in presence 10% heat-inactivated fetal calf serum. In kind it is ADME.
Data set [5] concerns Human immunodeficiency virus 2. Nature of the data set: Antiviral activity against HIV2 in wild type human CEM cells assessed as virus-induced cytopathic effect after 4 to 5 days by microscopy. Type of data set: functional, organism-based, CCRF-CEM. The method in brief:
as §1

A short description of data set [6]: Chemical stability assessed as hydrolysis half life in aqueous phosphate buffer saline at pH 7.6 by HPLC analysis. Type of data set: physicochemical. Conditions: for t1/2: buffer; for half-life: aqueous phosphate buffered saline.
Data set [7] in a line: (§2) Cytostatic activity against wild type human CEM cells. Conditions: wild type CEM (CCRF-CEM) cells. Type of data set: cell-based, CCRF-CEM. The method in brief: (§3)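 50% cytostatic concentration measured in wild-type CEM T-lymphocyte cultures.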
Data set [8] is described as follows: Chemical stability assessed as hydrolysis half life in aqueous phosphate buffer saline at pH 7.3 by HPLC analysis. In kind it is physicochemical. Conditions: for t1/2: buffer; for half-life: aqueous phosphate buffered saline.
A further data set concerns CCRF-CEM. The description is as §2. In kind it is cell-based. Conditions: ccrf-cem. The method in brief:
as §3

Data set [9] can be described thus: Chemical stability assessed as hydrolysis half life by HPLC analysis. In kind it is physicochemical.
Data set [10] can be described thus: Ratio of hydrolysis half life in RPMI-1640 culture medium at pH 7.6 in presence 10% heat-inactivated fetal calf serum to hydrolysis half life in aqueous phosphate buffer saline at pH 7.6. In kind it is ADME. Conditions: cattle.
Where [11] appears, read: Human immunodeficiency virus 1, CCRF-CEM.
Where [12] appears, read: Human immunodeficiency virus 2, CCRF-CEM.

In the case of `Cc1cn([C@H]2C=C[C@@H](COP3(=O)OCc4cc(-c5ccc6c(c5)COP(=O)(OC[C@@H]5C=C[C@H](n7cc(C)c(=O)[nH]c7=O)O5)O6)ccc4O3)O2)c(=O)[nH]c1=O` (some centres undefined), the t1/2 in [1] came to 0.8 h; in data set [6] it was 0.5 h; in [8] it was 1.7 h. In addition, the EC50 in data set [2] (setting [11]) was 0.51 µM; in [3] (ccrf-cem), 7.5 µM; in data set [5] (setting [12]), 0.62 µM. The Ratio in data set [4] is recorded as 2. Besides, the CC50 in data set [7] stood at 115 µM.

On to `Cc1cn([C@H]2C=C[C@@H](COP3(=O)OCc4cc(-c5ccc6c(c5)COP(=O)(OC[C@@H]5C=C[C@H](n7cc(C)c(=O)[nH]c7=O)O5)O6)ccc4O3)O2)c(=O)[nH]c1=O` (single isomer, unassigned; form 1), for which the results for the t1/2 in data set [1], in [6] and in data set [8] were 0.6 h, 0.4 h and 1 h, respectively. The EC50 was 0.46 µM in [2] (ccrf-cem), 4.4 µM in data set [3] (ccrf-cem) and 1.2 µM in data set [5] (ccrf-cem). The midpoint of cytotoxicity in the data set on CCRF-CEM, the CC50, lay at 107 µM.

With `Cc1cn([C@H]2C=C[C@@H](COP3(=O)OCc4cccc(-c5cccc6c5OP(=O)(OC[C@@H]5C=C[C@H](n7cc(C)c(=O)[nH]c7=O)O5)OC6)c4O3)O2)c(=O)[nH]c1=O` (some centres undefined), the t1/2 in [8] is 8.2 h.

In the case of `CC(C)(C)c1cc(-c2cc(CO)c(O)c(C(C)(C)C)c2)cc(CO)c1O`, the values for the EC50 in [2] (setting [11]), in data set [3] (setting [12]) and in [5] (setting [12]) were 7.9 µM, 6.9 µM and 7.9 µM, respectively. This compound came in with a CC50 in data set [7] of 20 µM.

Take `Cc1cn([C@H]2C=C[C@@H](COP3(=O)OCc4cc(-c5ccc6c(c5)COP(=O)(OC[C@@H]5C=C[C@H](n7cc(C)c(=O)[nH]c7=O)O5)O6)ccc4O3)O2)c(=O)[nH]c1=O` (single isomer, unassigned; form 2): the half-life in [1] is 1 h; in data set [6], 0.7 h. Also, the EC50 came to 0.47 µM in data set [2] (ccrf-cem) and 3.3 µM in data set [3] (ccrf-cem). In addition, the CC50 in the data set with CCRF-CEM stood at 78 µM. For the same compound, the t1/2 in data set [8] stood at 3.3 h.

Regarding `Cc1cc(-c2cc(C)c(O)c(CO)c2)cc(CO)c1O`, the EC50 in [2] (setting [11]) was 20 µM; in [3] (setting [12]), above 50 µM; in data set [5] (setting [12]), above 50 µM. In addition, in data set [7], the midpoint of cytotoxicity, the CC50, lay at 96 µM.

As for `Cc1cn([C@H]2C=C[C@@H](COP3(=O)OCc4cccc(-c5cccc6c5OP(=O)(OC[C@@H]5C=C[C@H](n7cc(C)c(=O)[nH]c7=O)O5)OC6)c4O3)O2)c(=O)[nH]c1=O` (single isomer, unassigned; form 1), the t1/2 in [8] is 3.2 h.

For the compound `Cc1cn([C@H]2C=C[C@@H](COP3(=O)OCc4cc(-c5ccc(O)c(CO)c5)ccc4O3)O2)c(=O)[nH]c1=O` (some centres undefined), the half-life in data set [1] was 2.1 h; in data set [6], 2 h; in data set [8] it was 2.2 h. Besides, the EC50 in data set [2] (setting [11]) is 0.73 µM; in data set [3] (setting [12]) it was 3.7 µM; in data set [5] (setting [12]) it was 0.91 µM. Also, the midpoint of cytotoxicity in data set [7], the CC50, lay at 82 µM.

Regarding `Cc1cn([C@H]2C=C[C@@H](COP3(=O)OCc4cc(-c5cc6c(c(C(C)(C)C)c5)OP(=O)(OC[C@@H]5C=C[C@H](n7cc(C)c(=O)[nH]c7=O)O5)OC6)cc(C(C)(C)C)c4O3)O2)c(=O)[nH]c1=O` (single isomer, unassigned; form 2), the t1/2 was found to be 8 h in [1], 4.1 h in data set [6] and 4.7 h in [8]. Besides, the values for the EC50 in data set [2] (ccrf-cem), in data set [3] (ccrf-cem) and in [5] (ccrf-cem) were 0.49 µM, 3.2 µM and 1 µM, respectively. In the data set on CCRF-CEM, this compound yielded a CC50 of 19 µM.

Regarding `OCc1cc(-c2ccc(O)c(CO)c2)ccc1O`, the EC50 turned out to be 99 µM in data set [2] (setting [11]), 18 µM in data set [3] (setting [12]) and 117 µM in [5] (setting [12]). This compound yielded a CC50 in [7] above 250 µM.

As for `Cc1cn([C@H]2C=C[C@@H](CO)O2)c(=O)[nH]c1=O` [STAVUDINE], the EC50 in [2] (setting [11]) turned out to be 0.56 µM; in data set [3] (setting [12]), 29 µM; in [5] (setting [12]), 0.79 µM. Besides, the CC50 in [7] is above 250 µM.

As to `Cc1cn([C@H]2C=C[C@@H](COP3(=O)OCc4cc(-c5ccccc5)ccc4O3)O2)c(=O)[nH]c1=O` (some centres undefined), in data set [9], the half-life is 3.1 h.

For `Cc1cn([C@H]2C=C[C@@H](COP3(=O)OCc4cc(-c5cc6c(c(C(C)(C)C)c5)OP(=O)(OC[C@@H]5C=C[C@H](n7cc(C)c(=O)[nH]c7=O)O5)OC6)cc(C(C)(C)C)c4O3)O2)c(=O)[nH]c1=O` (single isomer, unassigned; form 3), the t1/2 in data set [1] was found to be 9.1 h; in data set [6], 4.4 h; in [8], 5.3 h. In addition, the EC50 was determined as 0.86 µM in [2] (ccrf-cem), 2.6 µM in data set [3] (ccrf-cem) and 2 µM in [5] (ccrf-cem).

As to `Cc1cn([C@H]2C=C[C@@H](COP3(=O)OCc4cc(-c5cc6c(c(C(C)(C)C)c5)OP(=O)(OC[C@@H]5C=C[C@H](n7cc(C)c(=O)[nH]c7=O)O5)OC6)cc(C(C)(C)C)c4O3)O2)c(=O)[nH]c1=O` (some centres undefined), the half-life was 8.3 h in data set [1], 4.1 h in data set [6] and 4.7 h in data set [8]. The EC50 stood at 0.88 µM in [2] (setting [11]), 2.9 µM in data set [3] (setting [12]) and 1.3 µM in [5] (setting [12]). For the same compound, the Ratio in data set [10] is reported as 2. For the same compound, in [7], the CC50 turned out to be 20 µM.

Consider `Cc1cn([C@H]2C=C[C@@H](COP3(=O)OCc4cc(-c5cc6c(c(C(C)(C)C)c5)OP(=O)(OC[C@@H]5C=C[C@H](n7cc(C)c(=O)[nH]c7=O)O5)OC6)cc(C(C)(C)C)c4O3)O2)c(=O)[nH]c1=O` (single isomer, unassigned; form 1), for which the t1/2 amounted to 7.9 h in [1], 3.9 h in data set [6] and 4.3 h in data set [8]. Moreover, the EC50 amounted to 0.81 µM in data set [2] (ccrf-cem), 2.8 µM in [3] (ccrf-cem) and 1.6 µM in data set [5] (ccrf-cem). The compound also came in with a CC50 in the data set on CCRF-CEM of 18 µM.

Regarding `Cc1cccc2c1OP(=O)(OC[C@@H]1C=C[C@H](n3cc(C)c(=O)[nH]c3=O)O1)OC2` (some centres undefined), in [9], the half-life was 15 h.

`Cc1cc(-c2cc(C)c3c(c2)COP(=O)(OC[C@@H]2C=C[C@H](n4cc(C)c(=O)[nH]c4=O)O2)O3)cc2c1OP(=O)(OC[C@@H]1C=C[C@H](n3cc(C)c(=O)[nH]c3=O)O1)OC2` (some centres undefined): the half-life in data set [1] was 2.3 h; in data set [6], 2.3 h; in [8], 2.2 h. The EC50 in [2] (setting [11]) amounted to 0.4 µM; in [3] (setting [12]) it was 0.85 µM; in [5] (setting [12]), 0.83 µM. For the same compound, half-maximal cytotoxicity in [7] (CC50) was put at 64 µM.

In the case of `Cc1cn([C@H]2C=C[C@@H](COP3(=O)OCc4cccc(-c5cccc6c5OP(=O)(OC[C@@H]5C=C[C@H](n7cc(C)c(=O)[nH]c7=O)O5)OC6)c4O3)O2)c(=O)[nH]c1=O` (single isomer, unassigned; form 2), the t1/2 in data set [8] is 8.5 h.
